ChEMBL document CHEMBL3525903 (Drug Metab Dispos, 2013)
pIC50: −log10 of the molar value.

Tests used:
[1] = test system: P-glycoprotein; experiment: Permeability assessed as human P-glycoprotein-mediated of transport of basolateral to apical side expressed in pig LLC-PK1 cells by Transwell experiment/liquid scintillation counting; type: ADME, cell-based
[2] = biological target: T1, OCTN1 (SLC22A4) (Homo sapiens, UniProt Q9H015); experiment: Inhibition of OCTN1 (unknown origin) expressed in HEK293 cells assessed as reduction of [3H]ergothioneine substrate uptake at 100 uM by liquid scintillation counting; type: cell-based; conditions: HEK293 cells expressing OCTN1, probe [3H]ergothioneine
T1 sequence (Q9H015 whole entry): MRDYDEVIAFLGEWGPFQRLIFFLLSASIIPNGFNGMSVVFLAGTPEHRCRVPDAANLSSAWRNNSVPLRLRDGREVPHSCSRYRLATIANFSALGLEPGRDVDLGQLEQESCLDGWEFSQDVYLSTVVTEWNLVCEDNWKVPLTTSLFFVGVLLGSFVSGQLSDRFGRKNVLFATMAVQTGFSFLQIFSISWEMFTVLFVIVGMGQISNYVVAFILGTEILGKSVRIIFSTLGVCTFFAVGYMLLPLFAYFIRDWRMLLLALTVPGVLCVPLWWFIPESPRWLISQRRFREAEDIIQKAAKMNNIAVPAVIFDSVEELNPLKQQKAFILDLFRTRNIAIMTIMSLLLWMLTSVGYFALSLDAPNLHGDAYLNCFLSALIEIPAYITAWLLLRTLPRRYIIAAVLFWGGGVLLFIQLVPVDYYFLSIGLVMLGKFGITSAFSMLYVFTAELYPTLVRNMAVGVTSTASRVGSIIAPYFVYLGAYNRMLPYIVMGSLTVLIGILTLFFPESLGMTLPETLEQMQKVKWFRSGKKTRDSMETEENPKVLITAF
How it was run: (§1)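 HEK293 cells transiently transfected with OAT, OATP or OCT plasmid (FuGENE6; 24 h, then 24 h more with sodium butyrate), or stable OCTN1/OCTN2 lines; vector-transfected cells as control. Washed, preincubated 15–60 min at 37 °C in modified Krebs-Henseleit/25 mM HEPES buffer. Uptake of radiolabelled substrate, 100 µM inhibitor. Cells lysed in NaOH and counted by scintillation; counts normalised to medium radioactivity and Lowry protein; vector uptake subtracted.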

[3] = biological target: T2, Broad substrate specificity ATP-binding cassette transporter ABCG2 (Homo sapiens, UniProt Q9UNQ0); experiment: Inhibition of human BCRP expressed in MDCK2 cells assessed as reduction of [3H]E-sul substrate transport up to 100 uM by liquid scintillation counting; type: ADME, cell-based; conditions: mdck-ii
T2 sequence (Q9UNQ0 whole entry): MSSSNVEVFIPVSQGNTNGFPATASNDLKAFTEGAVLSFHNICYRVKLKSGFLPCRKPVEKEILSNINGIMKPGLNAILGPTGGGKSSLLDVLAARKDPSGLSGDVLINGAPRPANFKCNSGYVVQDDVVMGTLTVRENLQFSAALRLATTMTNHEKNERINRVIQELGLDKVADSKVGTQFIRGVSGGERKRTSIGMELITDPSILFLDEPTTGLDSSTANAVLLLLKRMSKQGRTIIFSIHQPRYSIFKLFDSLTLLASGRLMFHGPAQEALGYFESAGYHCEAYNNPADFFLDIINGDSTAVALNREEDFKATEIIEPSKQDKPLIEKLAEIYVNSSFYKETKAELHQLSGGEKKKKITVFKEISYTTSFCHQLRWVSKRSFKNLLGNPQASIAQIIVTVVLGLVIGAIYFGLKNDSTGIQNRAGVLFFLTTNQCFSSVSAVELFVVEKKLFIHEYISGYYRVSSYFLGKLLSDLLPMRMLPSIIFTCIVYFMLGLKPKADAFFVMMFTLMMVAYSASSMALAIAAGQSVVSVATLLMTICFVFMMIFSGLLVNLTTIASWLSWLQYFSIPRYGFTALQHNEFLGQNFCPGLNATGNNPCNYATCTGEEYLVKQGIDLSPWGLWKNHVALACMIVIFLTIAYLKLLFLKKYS
How it was run: (§2)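 Membrane vesicles made from MDCKII cells expressing BCRP or MRP2, and from parental cells (1 μg/μL protein). Run in Tris-sucrose buffer, pH 7.4, with 10 mM MgCl2, creatine phosphokinase and ATP, or AMP as control. Substrates: 0.035 μM [3H]E-sul for BCRP, 2 min; 0.033 μM [3H]E217βG for MRP2, 5 min; both at 37 °C. Stopped ice-cold, filtered, and counted by scintillation.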

[4] = test system: P-glycoprotein; experiment: Permeability assessed as human P-glycoprotein-mediated transport across basolateral to apical side expressed in pig LLC-PK1 cells at 500 uM by liquid scintillation counting; type: ADME, cell-based
[5] = Inhibition of human P-glycoprotein expressed in pig LLC-PK1 cells assessed as reduction of [3H]digoxin substrate transport from basolateral to apical side by liquid scintillation counting; type: ADME, cell-based
[6] = biological target: T3, OCTN2 (Homo sapiens, UniProt O76082); experiment: Inhibition of OCTN2 (unknown origin) expressed in HEK293 cells assessed as reduction of [3H]carnitine substrate uptake at 100 uM by liquid scintillation counting; type: cell-based; conditions: HEK293 cells expressing OCTN2, probe [3H]carnitine; how it was run: as §1
T3 sequence (O76082 whole entry): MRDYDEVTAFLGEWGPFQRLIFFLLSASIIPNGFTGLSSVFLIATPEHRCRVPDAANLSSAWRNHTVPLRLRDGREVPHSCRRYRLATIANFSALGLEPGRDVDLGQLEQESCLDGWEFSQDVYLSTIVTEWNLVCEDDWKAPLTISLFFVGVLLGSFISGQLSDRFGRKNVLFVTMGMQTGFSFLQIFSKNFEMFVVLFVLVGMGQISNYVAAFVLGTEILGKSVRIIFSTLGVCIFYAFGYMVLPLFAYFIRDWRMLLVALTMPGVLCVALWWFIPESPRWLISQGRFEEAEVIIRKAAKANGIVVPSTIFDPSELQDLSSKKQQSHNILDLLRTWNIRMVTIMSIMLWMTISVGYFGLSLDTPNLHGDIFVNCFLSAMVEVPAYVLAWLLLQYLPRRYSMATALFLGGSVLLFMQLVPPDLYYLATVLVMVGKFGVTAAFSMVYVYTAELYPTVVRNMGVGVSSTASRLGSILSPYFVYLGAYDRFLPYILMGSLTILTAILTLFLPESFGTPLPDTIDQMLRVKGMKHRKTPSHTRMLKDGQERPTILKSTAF

[7] = test system: P-glycoprotein; experiment: Permeability assessed as human P-glycoprotein-mediated transport of basolateral to apical side in pig LLC-PK1 cells by measuring nontransporter-related passive membrane permeability by Transwell experiment/liquid scintillation counting; type: ADME, cell-based; conditions: read-out: permeability
[8] = biological target: ATP-binding cassette sub-family C member 2 (Homo sapiens, UniProt Q92887); experiment: Inhibition of human MRP2 expressed in MDCK2 cells assessed as reduction of [3H]E217betaG substrate transport up to 100 uM by liquid scintillation counting; type: ADME, cell-based; conditions: mdck-ii; how it was run: as §2
Chain of ATP-binding cassette sub-family C member 2 (Q92887 whole entry): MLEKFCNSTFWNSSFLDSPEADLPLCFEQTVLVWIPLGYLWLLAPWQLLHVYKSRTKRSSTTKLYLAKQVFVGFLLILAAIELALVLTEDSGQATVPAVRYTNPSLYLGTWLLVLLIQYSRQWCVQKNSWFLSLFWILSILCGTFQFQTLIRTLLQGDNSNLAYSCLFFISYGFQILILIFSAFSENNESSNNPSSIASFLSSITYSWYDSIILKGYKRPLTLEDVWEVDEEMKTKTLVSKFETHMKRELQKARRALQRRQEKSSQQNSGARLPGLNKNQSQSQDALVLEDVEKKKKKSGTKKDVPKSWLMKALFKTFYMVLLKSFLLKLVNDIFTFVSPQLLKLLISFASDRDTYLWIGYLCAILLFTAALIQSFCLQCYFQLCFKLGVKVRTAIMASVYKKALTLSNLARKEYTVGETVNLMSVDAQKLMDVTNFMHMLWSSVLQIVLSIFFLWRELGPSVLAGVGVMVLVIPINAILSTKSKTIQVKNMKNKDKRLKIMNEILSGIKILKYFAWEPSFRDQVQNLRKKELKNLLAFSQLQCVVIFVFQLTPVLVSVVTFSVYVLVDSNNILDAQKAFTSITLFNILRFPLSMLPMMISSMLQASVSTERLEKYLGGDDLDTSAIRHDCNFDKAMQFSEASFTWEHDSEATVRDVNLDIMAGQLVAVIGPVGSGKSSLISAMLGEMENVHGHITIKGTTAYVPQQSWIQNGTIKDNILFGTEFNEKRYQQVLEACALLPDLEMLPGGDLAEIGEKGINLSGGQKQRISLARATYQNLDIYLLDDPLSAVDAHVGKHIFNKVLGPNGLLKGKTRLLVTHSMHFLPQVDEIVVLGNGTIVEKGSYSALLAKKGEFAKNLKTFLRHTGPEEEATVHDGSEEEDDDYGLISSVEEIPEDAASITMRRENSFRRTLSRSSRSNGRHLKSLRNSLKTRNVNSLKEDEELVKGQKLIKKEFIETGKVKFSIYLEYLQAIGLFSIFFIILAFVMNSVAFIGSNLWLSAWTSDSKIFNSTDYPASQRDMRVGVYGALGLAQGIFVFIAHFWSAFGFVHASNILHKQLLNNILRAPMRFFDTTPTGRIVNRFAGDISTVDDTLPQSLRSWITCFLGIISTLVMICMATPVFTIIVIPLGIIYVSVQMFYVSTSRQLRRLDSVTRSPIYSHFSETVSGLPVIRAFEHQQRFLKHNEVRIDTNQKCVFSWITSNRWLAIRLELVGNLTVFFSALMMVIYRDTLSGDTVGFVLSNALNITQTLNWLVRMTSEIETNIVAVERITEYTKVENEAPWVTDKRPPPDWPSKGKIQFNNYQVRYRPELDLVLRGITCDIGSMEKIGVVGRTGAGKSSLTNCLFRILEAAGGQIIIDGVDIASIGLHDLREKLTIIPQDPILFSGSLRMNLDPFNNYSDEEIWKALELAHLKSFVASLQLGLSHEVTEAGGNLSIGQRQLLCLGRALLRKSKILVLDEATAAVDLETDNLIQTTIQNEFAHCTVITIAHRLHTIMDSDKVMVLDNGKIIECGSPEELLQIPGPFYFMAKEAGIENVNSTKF

CC#CCn1c(N2CCC[C@@H](N)C2)nc2c1c(=O)n(Cc1nc(C)c3ccccc3n1)c(=O)n2C [LINAGLIPTIN]
Km [1]: 154 µM | inhibition at 100 µM [2]: 19.4% | inhibition (INH) [3]: 24.7% | Papp B→A at 500 µM [4]: 15.7 ×10⁻⁶ cm/s | pIC50 [5]: 4.18 | inhibition at 100 µM [6]: 15.5% | Papp B→A [7]: 14.7 ×10⁻⁶ cm/s | inhibition (INH) [8]: Not Active
